Reference: ChEMBL document CHEMBL1165931, “Cytotoxic indole alkaloids from Melodinus tenuicaudatus” (J Nat Prod, 2010)

Experiments:
Type in all cases: functional, cell-based
[1] = tested on: HL-60; assay: Cytotoxicity against human HL60 cells after 48 hrs by MTT assay
Summary of the method: (§1)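 Cells grown in RPMI-1640 or DMEM with 10% FBS at 37 °C under 5% CO2. Adherent lines (A-549, MCF-7, SMMC-7721, SW480) were left to attach for 12 h before dosing; suspension HL-60 was seeded just before dosing at 1 × 10^5 cells/mL. Compounds were given in DMSO at 0.0625, 0.32, 1.6, 8 and 40 µmol, in triplicate, for 48 h. Read-out by MTT; cisplatin and vinorelbine were positive controls.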

[2] = tested on: SW480; assay: Cytotoxicity against human SW480 cells after 48 hrs by MTT assay; summary of the method: as §1
[3] = tested on: SMMC-7721; assay: Cytotoxicity against human SMMC7721 cells after 48 hrs by MTT assay; summary of the method: as §1
[4] = tested on: A549; assay: Cytotoxicity against human A549 cells after 48 hrs by MTT assay; summary of the method: as §1
[5] = tested on: MCF7; assay: Cytotoxicity against human MCF7 cells after 48 hrs by MTT assay; summary of the method: as §1

CCC1=C[C@@H]2CN(C1)Cc1c([nH]c3ccccc13)[C@@](C(=O)OC)(c1cc3c(cc1OC)N(C)[C@H]1[C@@](O)(C(=O)OC)[C@H](OC(C)=O)[C@]4(CC)C=CCN5CC[C@]31[C@@H]54)C2 [VINORELBINE]
IC50 [1]: < 0.06 µmol | IC50 [2]: > 40 µmol | IC50 [3]: 4.7 µmol | IC50 [4]: 26.1 µmol | IC50 [5]: 17.2 µmol

CC[C@]12C=CCN3CCc4c(n(c5ccccc45)[C@@H](OC)C1)[C@@H]32
IC50 [1]: 15.9 µmol | IC50 [2]: 32.2 µmol | IC50 [3]: 22.1 µmol | IC50 [4]: > 40 µmol | IC50 [5]: 29.3 µmol

COC(=O)[C@@H]1C[C@@]23C=CCN4CC[C@@]5(c6ccccc6N[C@]15[C@@H]2C)[C@@H]43 [VINDOLININE]
IC50 [1]: 6.8 µmol | IC50 [2]: 15.2 µmol | IC50 [3]: 20.7 µmol | IC50 [4]: 26.3 µmol | IC50 [5]: 21.9 µmol

CC[C@]12C=CCN3CCc4c(n(c5ccccc45)[C@@H](c4ccc5c(c4)[C@@]46CCN7CC=C[C@@]8(C[C@@H](C(=O)OC)[C@]4(N5)[C@@H]8C)[C@H]76)C1)[C@@H]32
IC50 [1]: 1.1 µmol | IC50 [2]: 1.4 µmol | IC50 [3]: 3.2 µmol | IC50 [4]: 4.8 µmol | IC50 [5]: 2.9 µmol

CC[C@]12C=CCN3CC[C@]4(C(=C(C(=O)OC)C1)Nc1cc5c(cc14)[C@@H]1[C@H](O5)[C@@H](O)[C@@]4(CC)CC(C(=O)OC)=C5Nc6ccccc6[C@@]56CCN1[C@@H]46)[C@@H]32 [MELODININE K]
IC50 [1]: 0.1 µmol | IC50 [2]: 5.7 µmol | IC50 [3]: 3 µmol | IC50 [4]: 5 µmol | IC50 [5]: 2.7 µmol

CC[C@]12C=CCN3CC[C@]4(C(=C(C(=O)OC)C1)Nc1cc(OC)ccc14)[C@@H]32
IC50 [1]: 0.2 µmol | IC50 [2]: 12.7 µmol | IC50 [3]: 13.1 µmol | IC50 [4]: 12.8 µmol | IC50 [5]: 2.1 µmol
